Bioassay records from PubChem.
T cruzi repl = blocks replication of Trypanosoma cruzi; T. cruzi beta-gal in NIH3T3, luminescence, 90 h; inhibition, % (no concentration beside the values); 300,000 compounds, 1.4% hits; AID 1885;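 active = mean inhibition across valid replicates above about 55%, limit read from the data; inconclusive = mean below that limit but half or more replicates reach it; inactive = mean below it, under half of replicates reach it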;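 also: signal also drops with host cell toxicity which is not excluded here; higher percent means less beta-gal luminescence so fewer parasites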
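Material: NIH/3T3 host cells with β-galactosidase reporter T. cruzi; Input: 5,000 host fibroblasts per well; Medium: DMEM, 2% fetal bovine serum; Compound: 50 nL DMSO compound solution per well; Schedule: 3 h host attachment, then at least 90 h co-culture; Detection: luminescent β-galactosidase signal after 60 min lysis.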
HSF1 inhib = HSF1 inhibition. 300,000 compounds, 0.77% hits. NIH3T3-HGL HSE-luciferase, MG132-induced, luminescence 8 h; hits give low values. activity change, negative = inhibition, % at 7.5 µM (by protocol);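 active = more than half of replicate wells show activity change below -50%, luminescence cut by over half; inconclusive = some wells, but at most half, below -50%; inactive = no replicate well below -50%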;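 also: luciferase reports HSF-1 transcriptional activity via heat shock element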
HSF-1 act = increases HSF-1 driven luciferase reporter signal; 300,000 compounds, 1.7% hits; NIH3T3-HGL HSF-1 luciferase reporter, MG132, 8 h; 100% = twice DMSO control signal; AID 504408; activation, % at 9 µM;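 active = mean replicate activation of at least 50% with a set share of replicates each reaching 50%; inconclusive = only one of those two conditions met; inactive = mean below 50% and too few replicates reaching it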
Hsp70 activator = transcriptional activators of Hsp70 | 200,000 compounds, 0.04% hits | activation, % at 10 µM | HeLa Hsp70 promoter luciferase reporter, luminescence; scaled: vehicle 0, proteasome-inhibitor control 100%;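 active = activation above the mean across all tested compounds plus 3 SD, cutoff set per campaign, cut at about 5.5% in these data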
Lmaj promast = Leishmania major promastigote growth inhibition. 200,000 compounds, 9% hits. AID 1063. Leishmania major promastigotes, resazurin fluorescence viability. inhibition, % at 10 µM; in the data active = inhibition above about 50%;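 also: promastigotes grown with compound for 44 hours at 28 °C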
Of the large screens only hits and unclear results are named; the others gave an inactive call. The sample as a whole holds a higher share of hits than the screen did.

CCn1c(COc2ccccc2)nnc1SCC(=O)c1cccc([N+](=O)[O-])c1	Lmaj promast 91
O=[N+]([O-])c1ccc(S(=O)(=O)N2CCSC2c2ccco2)cc1 (stereo not given)	HSF-1 act 51 (no result: Hsp70 activator, Lmaj promast)
COc1cccc(CN2CCN(CCc3ccccc3)C(CCO)C2)c1OC (stereo not given)	none
O=C(N/N=C/c1sc(N2CCOCC2)nc1-c1ccccc1)c1ccc(O)cc1	HSF-1 act inconclusive
Cc1ccc(S(=O)(=O)Nc2cccc3cccnc23)cc1	HSF-1 act 81, Lmaj promast 100
CCCN1CCC2(CC1)C(C#N)=C(N)Oc1c2sc2nc(C)cc(C)c12	Lmaj promast 52
Cc1ccc2[nH]c3c(c2c1)CN(C(=O)CN1CCN(Cc2ccc4c(c2)OCO4)CC1)CC3	Lmaj promast 95.2
CC(=O)c1ccc(N2CCN(C(=S)Nc3ccc(Cl)c(Cl)c3)CC2)cc1	none
O=C(CCn1c(=S)oc2ccccc21)NCCC1=CCCCC1	none (no result: Hsp70 activator, Lmaj promast)
CCN(c1ccccc1)S(=O)(=O)c1ccc(Oc2ccc(-n3ccnc3)cc2)nc1	Lmaj promast 76
O=C(Nc1ccc(F)cc1)N1CCN(C/C=C/c2ccccc2)CC1	none
CCOC(=O)C1=C(N)Oc2cc(O)ccc2C1c1cccnc1 (stereo not given)	Lmaj promast 92
CN(C)S(=O)(=O)c1ccc(C(=O)Nc2nnc(SCc3ccccc3)s2)cc1	none
C=CCn1c(=O)[nH]c2cc(C(=O)N3CCN(c4cc(C)ccc4C)CC3)ccc2c1=O	none
C/C(=N\NC(N)=S)C1(C)CC2(CC(C)(C)OC2=O)C(=O)O1 (stereo not given)	none (no result: Hsp70 activator, Lmaj promast)
CCCC1(CCC)NC(=O)N(CC(=O)c2cc(C)n(-c3ccc4c(c3)OCO4)c2C)C1=O	none
Cc1csc(NC(=O)CSc2nnc(NC(=O)COc3ccccc3)s2)n1	Lmaj promast 51.2
CCN(CC)CCN1C(=O)C(=O)/C(=C(/O)c2ccc(S(=O)(=O)N3CCOCC3)cc2)C1c1ccc(C(C)(C)C)cc1 (stereo not given)	none (no result: Hsp70 activator, Lmaj promast)
O=C(Nc1cccc(Cl)c1)N1CCOCC1	HSF1 inhib -55 (no result: Hsp70 activator, Lmaj promast)
Cc1cnc(NC(=O)COc2ccccc2)s1	HSF-1 act 61.4
CCOc1cc(/C=N/N=C(N)N)ccc1OCc1ccc(Cl)cc1	Lmaj promast 100
CCOC(=O)N1CCN(C(=O)c2cc(OC)cc(OC)c2)CC1	none
Oc1ccccc1/C=N/n1cnn(Cc2ccccc2Cl)c1=S	none
O=C(c1cccs1)c1no[n+]([O-])c1C(=O)c1cccs1	T cruzi repl 62
Cc1cccc(N(CC(=O)NC2CCCCC2)C(=O)CCCC(=O)Nc2ccccn2)c1C	none (no result: Hsp70 activator, Lmaj promast)
O=C(c1ccc(-c2ccccc2)cc1)N1CCN(c2ccccn2)CC1	none
COc1ccccc1CNC(=O)C(NC(=O)c1ccc(C)cc1)C(C)C (stereo not given)	none
CN(CC(=O)Nc1cccc(F)c1)C(=O)c1ccncc1	none (no result: Hsp70 activator, Lmaj promast)
O=C(OCC(=O)N1CCCCCC1)c1ccc([N+](=O)[O-])cc1Cl	none
Cc1cc(=O)oc2cc(NC(=O)c3ccccc3Cl)ccc12	HSF-1 act 63 (no result: Hsp70 activator, Lmaj promast)
CC1CCN(S(=O)(=O)c2ccc(NC(=O)CN3C(=O)NC(C)(c4ccccc4)C3=O)cc2)CC1 (stereo not given)	none (no result: Hsp70 activator, Lmaj promast)
Cc1ccc(-c2cc(NC(=O)CCl)n(-c3ccccc3)n2)cc1	HSF-1 act 65, Lmaj promast 100
CCOC(=O)c1sc2c(c1C)C(c1cccs1)C1=C(CCCC1=O)N2 (stereo not given)	HSF-1 act 79, Lmaj promast 64
CC(C)c1ccc(CN2CCSCC2)cc1	none (no result: Hsp70 activator, Lmaj promast)
CCOc1ccccc1CN1CCN(Cc2c[nH]c3ccccc23)CC1CCO (stereo not given)	none (no result: Hsp70 activator, Lmaj promast)
COc1ccc([N+](=O)[O-])cc1-c1[nH]c(-c2ccc(C(=O)O)cc2)nc1-c1ccccc1	none (no result: Hsp70 activator, Lmaj promast)
O=C(NCc1ccccc1)C1CCCN(S(=O)(=O)c2cccc3nsnc23)C1 (stereo not given)	HSF1 inhib -72.2 (no result: Hsp70 activator, Lmaj promast)
Cc1cccc(Cc2cnc(N3C(=N)SC(C)C3=O)s2)c1 (stereo not given)	T cruzi repl 68
O=S(=O)(c1cccc2nsnc12)N1CCN(C/C=C/c2ccccc2)CC1	Lmaj promast 80.8
COc1ccc(-c2cc(C(=O)Nc3ccccc3F)on2)cc1	HSF-1 act 54
CC(C)(C)NS(=O)(=O)c1ccc(NC(=S)NC(=O)C2CCC2)cc1	none (no result: Hsp70 activator, Lmaj promast)
O=C(CC1S/C(=N/N=C/c2c[nH]c3ccc(OCc4ccccc4)cc23)NC1=O)Nc1ccccc1 (stereo not given)	none
Cc1cc(C)c2cc(C(=O)N3CCc4ccccc4C3)[nH]c2c1	none (no result: Hsp70 activator, Lmaj promast)
C=CCn1c(SCC(=O)N(C)c2c(N)n(Cc3ccccc3)c(=O)[nH]c2=O)nnc1-c1ccccc1OC	none (no result: Hsp70 activator, Lmaj promast)
COc1cccc(NC(=O)CN(C)C(=O)/C=C/c2ccc3ccccc3n2)c1	none (no result: Hsp70 activator, Lmaj promast)
O=C(CN1CCC(c2nc3ccccc3s2)CC1)NCc1cccs1	T cruzi repl 68
Cc1cc(C)c(C#N)c(SCc2nc3ccccc3[nH]2)n1	HSF-1 act 60
COc1ccc(/C=N/Nc2nnc(Cc3ccc(OC)c(OC)c3)c(=O)[nH]2)cc1OC	Lmaj promast 80.8
Cc1ccc(OCC(=O)NCc2cccnc2)cc1	none
COc1ccc(NS(=O)(=O)c2ccc(N3CCCC3)c(N)c2)cc1	none (no result: Hsp70 activator, Lmaj promast)
N#CCCN/N=C(/Cc1nc2ccccc2[nH]1)c1cccc(Cl)c1	Lmaj promast 78
CCOc1ccc(C(=O)NCCC(=O)N2CCC3(CC2)NCCc2[nH]cnc23)cc1OCC	none (no result: Hsp70 activator, Lmaj promast)
COc1ccc(NS(=O)(=O)c2ccc3c(c2)NC(=O)CC(=O)N3)cc1OC	none (no result: Hsp70 activator, Lmaj promast)
Cc1ccc(N(CC(=O)NCc2ccc(F)cc2)C(=O)c2csnn2)c(C)c1	none
O=C(Nc1ccc(Nc2ccccc2)cc1)C(Cl)(Cl)Cl	Lmaj promast 78
CCOc1ccccc1NC(=O)C(NCC1(N2CCCCC2)CCCCC1)c1ccccc1 (stereo not given)	Lmaj promast 66
O=S(=O)(c1ccc(-c2csc(-c3cccnc3)n2)cc1)N1CCOCC1	Lmaj promast 68
O=C(c1ccccc1)c1ccc(N2CCOCC2)c(F)c1	Lmaj promast 53
O=C(/C=C/c1ccco1)NC(=S)Nc1ccccn1	HSF-1 act 58
COc1ccc(NC(=O)CNC(=O)c2cccs2)cc1Cl	none
CCOC(=O)c1c(C)[nH]c(C(=O)OCC(=O)Nc2cc(C)c(Cl)cc2OC)c1C	none
COc1ccc2nc(C)cc(N/N=C/c3ccc(F)cc3)c2c1	T cruzi repl 61 (no result: Hsp70 activator, Lmaj promast)
Cc1ccc(C)c(NC(=O)CN(C)C(=O)COc2ncnc3sccc23)c1	Lmaj promast 58
CCn1c(SCC(=O)N/N=C/c2ccc(OC)c(OC)c2)nc2ccccc21	Lmaj promast 96.8 (no result: T cruzi repl, HSF1 inhib, HSF-1 act)
Cc1ccc(SCc2nc3ccccc3[nH]2)cc1	HSF-1 act 90
O=C(Cc1ccccc1)NC(NC(=S)Nc1cc(Cl)ccc1Cl)C(Cl)(Cl)Cl (stereo not given)	none
Cc1ccccc1OCC(O)Cn1c2ccccc2c2ccccc21 (stereo not given)	Lmaj promast 91.2
COc1ccc(-c2cc(-c3ccccc3)c(C#N)c(S(C)=O)n2)cc1 (stereo not given)	HSF-1 act 146, Lmaj promast 100
Cc1c(C(=O)Nc2ccc(S(=O)(=O)N3CCOCC3)cc2)cccc1[N+](=O)[O-]	none (no result: Hsp70 activator, Lmaj promast)
